In brackets after ≈: the same amount, converted by molar mass.
The compounds below were run on Bacteroides caccae (assay: Antimicrobial activity against Bacteroides caccae after 48 hrs by agar dilution method).
Assay type: functional
In short: (§1)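 MICs on clinical anaerobe isolates by the CLSI agar dilution method. Inoculum of 10^5 CFU applied with a Steers replicator. Plates incubated 48 h at 37°C in an anaerobic chamber.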
`COc1c(N2C[C@@H]3CCCN[C@@H]3C2)c(F)cc2c(=O)c(C(=O)O)cn(C3CC3)c12` [MOXIFLOXACIN] gave an MIC50 of 2 µg/mL (≈ 4.98 µM) and an MIC90 of 16 µg/mL (≈ 39.9 µM).

What follows are compounds tested on Parabacteroides distasonis (assay: Antimicrobial activity against Bacteroides distasonis after 48 hrs by agar dilution method).
Assay type: functional
In short: as §1
`COc1c(N2C[C@@H]3CCCN[C@@H]3C2)c(F)cc2c(=O)c(C(=O)O)cn(C3CC3)c12` [MOXIFLOXACIN] gave an MIC50 of 2 µg/mL (≈ 4.98 µM) and an MIC90 of 16 µg/mL (≈ 39.9 µM).

These compounds were tested on Phocaeicola vulgatus (assay: Antimicrobial activity against Bacteroides vulgatus after 48 hrs by agar dilution method).
Assay type: functional
In short: as §1
With `COc1c(N2C[C@@H]3CCCN[C@@H]3C2)c(F)cc2c(=O)c(C(=O)O)cn(C3CC3)c12` [MOXIFLOXACIN] the MIC50 was 2 µg/mL (≈ 4.98 µM) and the MIC90 was 16 µg/mL (≈ 39.9 µM).

What follows are compounds tested on Bacteroides ovatus (assay: Antimicrobial activity against Bacteroides ovatus after 48 hrs by agar dilution method).
Assay type: functional
In short: as §1
Compound `COc1c(N2C[C@@H]3CCCN[C@@H]3C2)c(F)cc2c(=O)c(C(=O)O)cn(C3CC3)c12` [MOXIFLOXACIN] has an MIC50 of 2 µg/mL (≈ 4.98 µM) and an MIC90 of 16 µg/mL (≈ 39.9 µM).

Each compound was assayed on Bacteroides fragilis (assay: Antimicrobial activity against Bacteroides fragilis assessed as percent resistant isolates after 48 hrs by agar dilution method).
Assay type: functional
In short: (§2)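 CLSI agar dilution on recent Korean clinical anaerobe isolates. Inoculum 10^5 CFU per spot by replicator. Plates incubated in an anaerobic chamber at 37°C for 48 h. For piperacillin plus tazobactam, tazobactam was held constant at 4 μg/ml. Resistance and susceptibility rates derived from MICs.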
Compound `COc1c(N2C[C@@H]3CCCN[C@@H]3C2)c(F)cc2c(=O)c(C(=O)O)cn(C3CC3)c12` [MOXIFLOXACIN] has an Activity of 11%.

Each compound was assayed on Bacteroides thetaiotaomicron (assay: Antimicrobial activity against Bacteroides thetaiotaomicron assessed as percent susceptible isolates after 48 hrs by agar dilution method).
Assay type: functional
Work on `COc1c(N2C[C@@H]3CCCN[C@@H]3C2)c(F)cc2c(=O)c(C(=O)O)cn(C3CC3)c12` [MOXIFLOXACIN] yielded an Activity of 72%.

What follows are compounds tested on Bacteroides caccae (assay: Antimicrobial activity against Bacteroides caccae assessed as percent susceptible isolates after 48 hrs by agar dilution method).
Assay type: functional
`COc1c(N2C[C@@H]3CCCN[C@@H]3C2)c(F)cc2c(=O)c(C(=O)O)cn(C3CC3)c12` [MOXIFLOXACIN] gave an Activity of 72%.

What follows are compounds tested on Phocaeicola vulgatus (assay: Antimicrobial activity against Bacteroides vulgatus assessed as percent susceptible isolates after 48 hrs by agar dilution method).
Assay type: functional
Work on `COc1c(N2C[C@@H]3CCCN[C@@H]3C2)c(F)cc2c(=O)c(C(=O)O)cn(C3CC3)c12` [MOXIFLOXACIN] yielded an Activity of 72%.

These compounds were tested on Prevotella intermedia (assay: Antimicrobial activity against Prevotella intermedia after 48 hrs by agar dilution method).
Assay type: functional
In short: (§3)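 CLSI agar dilution (M11-A7); inoculum 10^5 CFU applied by replicator; plates incubated anaerobically 48 h at 37°C. For piperacillin-tazobactam, tazobactam held constant at 4 μg/ml.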
`COc1c(N2C[C@@H]3CCCN[C@@H]3C2)c(F)cc2c(=O)c(C(=O)O)cn(C3CC3)c12` [MOXIFLOXACIN] showed an MIC of 0.5 µg/mL (≈ 1.25 µM), an MIC50 of 0.5 µg/mL (≈ 1.25 µM) and an MIC90 of 0.5 µg/mL (≈ 1.25 µM).

What follows are compounds tested on Prevotella intermedia (assay: Antimicrobial activity against Prevotella intermedia assessed as percent susceptible isolates after 48 hrs by agar dilution method).
Assay type: functional
In short: as §3
`COc1c(N2C[C@@H]3CCCN[C@@H]3C2)c(F)cc2c(=O)c(C(=O)O)cn(C3CC3)c12` [MOXIFLOXACIN] showed an Activity of 100%.

These compounds were tested on Prevotella bivia (assay: Antimicrobial activity against Prevotella bivia assessed as percent susceptible isolates after 48 hrs by agar dilution method).
Assay type: functional
In short: as §3
`COc1c(N2C[C@@H]3CCCN[C@@H]3C2)c(F)cc2c(=O)c(C(=O)O)cn(C3CC3)c12` [MOXIFLOXACIN] showed an Activity of 56%.

The compounds below were run on Prevotella buccae (assay: Antimicrobial activity against Prevotella buccae assessed as percent susceptible isolates after 48 hrs by agar dilution method).
Assay type: functional, Segatella buccae
In short: as §3
`COc1c(N2C[C@@H]3CCCN[C@@H]3C2)c(F)cc2c(=O)c(C(=O)O)cn(C3CC3)c12` [MOXIFLOXACIN] was tested, and the Activity was 56%.

The compounds below were run on Hoylesella oralis (assay: Antimicrobial activity against Prevotella oralis assessed as percent resistant isolates after 48 hrs by agar dilution method).
Assay type: functional
In short: as §2
`COc1c(N2C[C@@H]3CCCN[C@@H]3C2)c(F)cc2c(=O)c(C(=O)O)cn(C3CC3)c12` [MOXIFLOXACIN] was tested, and the Activity was 11%.

These compounds were tested on Parvimonas micra (assay: Antimicrobial activity against Peptostreptococcus micros assessed as percent susceptible isolates after 48 hrs by agar dilution method).
Assay type: functional
In short: as §2
`COc1c(N2C[C@@H]3CCCN[C@@H]3C2)c(F)cc2c(=O)c(C(=O)O)cn(C3CC3)c12` [MOXIFLOXACIN] gave an Activity of 8%.

The compounds below were run on Peptoniphilus asaccharolyticus (assay: Antimicrobial activity against Peptoniphilus asaccharolyticus after 48 hrs by agar dilution method).
Assay type: functional
In short: as §3
`COc1c(N2C[C@@H]3CCCN[C@@H]3C2)c(F)cc2c(=O)c(C(=O)O)cn(C3CC3)c12` [MOXIFLOXACIN] was tested, and the MIC50 was 0.25 µg/mL (≈ 0.623 µM) and the MIC90 was 2 µg/mL (≈ 4.98 µM).

The compounds below were run on Finegoldia magna (assay: Antimicrobial activity against Finegoldia magna after 48 hrs by agar dilution method).
Assay type: functional
In short: as §3
Work on `COc1c(N2C[C@@H]3CCCN[C@@H]3C2)c(F)cc2c(=O)c(C(=O)O)cn(C3CC3)c12` [MOXIFLOXACIN] yielded an MIC50 of 0.5 µg/mL (≈ 1.25 µM) and an MIC90 of 8 µg/mL (≈ 19.9 µM).

What follows are compounds tested on Actinomyces israelii (assay: Antimicrobial activity against Actinomyces israelii after 48 hrs by agar dilution method).
Assay type: functional
In short: as §1
With `COc1c(N2C[C@@H]3CCCN[C@@H]3C2)c(F)cc2c(=O)c(C(=O)O)cn(C3CC3)c12` [MOXIFLOXACIN] the MIC50 was 1 µg/mL (≈ 2.49 µM) and the MIC90 was 2 µg/mL (≈ 4.98 µM).

The compounds below were run on Schaalia meyeri (assay: Antimicrobial activity against Actinomyces meyeri after 48 hrs by agar dilution method).
Assay type: functional
In short: as §1
`COc1c(N2C[C@@H]3CCCN[C@@H]3C2)c(F)cc2c(=O)c(C(=O)O)cn(C3CC3)c12` [MOXIFLOXACIN] showed an MIC50 of 1 µg/mL (≈ 2.49 µM) and an MIC90 of 2 µg/mL (≈ 4.98 µM).

The compounds below were run on Schaalia meyeri (assay: Antimicrobial activity against Actinomyces meyeri assessed as percent resistant isolates after 48 hrs by agar dilution method).
Assay type: functional
In short: as §2
`COc1c(N2C[C@@H]3CCCN[C@@H]3C2)c(F)cc2c(=O)c(C(=O)O)cn(C3CC3)c12` [MOXIFLOXACIN] was tested, and the Activity was 0%.

What follows are compounds tested on Actinomyces naeslundii (assay: Antimicrobial activity against Actinomyces naeslundii assessed as percent resistant isolates after 48 hrs by agar dilution method).
Assay type: functional
In short: as §2
For `COc1c(N2C[C@@H]3CCCN[C@@H]3C2)c(F)cc2c(=O)c(C(=O)O)cn(C3CC3)c12` [MOXIFLOXACIN], the Activity was 0%.

The compounds below were run on Bifidobacterium adolescentis (assay: Antimicrobial activity against Bifidobacterium adolescentis after 48 hrs by agar dilution method).
Assay type: functional
In short: as §1
In the case of `COc1c(N2C[C@@H]3CCCN[C@@H]3C2)c(F)cc2c(=O)c(C(=O)O)cn(C3CC3)c12` [MOXIFLOXACIN], the MIC50 is reported as 1 µg/mL (≈ 2.49 µM) and the MIC90 is reported as 2 µg/mL (≈ 4.98 µM).

The compounds below were run on Eggerthella lenta (assay: Antimicrobial activity against Eubacterium lentum assessed as percent susceptible isolates after 48 hrs by agar dilution method).
Assay type: functional
In short: as §3
In the case of `COc1c(N2C[C@@H]3CCCN[C@@H]3C2)c(F)cc2c(=O)c(C(=O)O)cn(C3CC3)c12` [MOXIFLOXACIN], the Activity is reported as 92%.

The compounds below were run on Eggerthella lenta (assay: Antimicrobial activity against Eubacterium lentum assessed as percent resistant isolates after 48 hrs by agar dilution method).
Assay type: functional
In short: as §2
For `COc1c(N2C[C@@H]3CCCN[C@@H]3C2)c(F)cc2c(=O)c(C(=O)O)cn(C3CC3)c12` [MOXIFLOXACIN], the Activity was 0%.

Each compound was assayed on Eubacterium sp. (assay: Antimicrobial activity against Eubacterium sp. after 48 hrs by agar dilution method).
Assay type: functional
In short: as §3
`COc1c(N2C[C@@H]3CCCN[C@@H]3C2)c(F)cc2c(=O)c(C(=O)O)cn(C3CC3)c12` [MOXIFLOXACIN] showed an MIC50 of 1 µg/mL (≈ 2.49 µM) and an MIC90 of 2 µg/mL (≈ 4.98 µM).

Source: ChEMBL document CHEMBL1671716, “Antimicrobial susceptibility patterns for recent clinical isolates of anaerobic bacteria in South Korea” (2010)
